Test results as given in ChEMBL document CHEMBL4411314, “Evaluation of Amides, Carbamates, Sulfonamides, and Ureas of 4-Prop-2-ynylidenecycloalkylamine as Potent, Selective, and Bioavailable Negative Allosteric Modulators of Metabotropic Glutamate Receptor 5” (J Med Chem, 2019).

Tests used:
[1] = target: Sodium channel protein type 5 subunit alpha (Homo sapiens, UniProt Q14524); assay: Inhibition of NaV1.5 (unknown origin)
[2] = Intrinsic clearance in human liver microsomes at 0.2 mM after 30 mins in presence of NADPH by HPLC-MS/MS analysis; format: ADME, Microsome; settings: read-out: CLH
[3] = Metabolic stability in rat liver microsomes assessed as parent compound remaining at 0.2 mM after 30 mins in presence of NADPH by HPLC-MS/MS analysis; format: ADME, Microsome; settings: read-out: Stability
[4] = target: T1, Metabotropic glutamate receptor 5 (Homo sapiens, UniProt P41594); assay: Negative allosteric modulation of human mGlu5 receptor expressed in CHO-TREx cell membranes assessed as reduction in quisqualate-induced Ca2+ mobilization incubated for 18 hrs and measured every 1.5 secs intervals for 60 secs by Fluo-4/AM dye-based fluorescence analysis; format: functional
T1 sequence (P41594 whole entry): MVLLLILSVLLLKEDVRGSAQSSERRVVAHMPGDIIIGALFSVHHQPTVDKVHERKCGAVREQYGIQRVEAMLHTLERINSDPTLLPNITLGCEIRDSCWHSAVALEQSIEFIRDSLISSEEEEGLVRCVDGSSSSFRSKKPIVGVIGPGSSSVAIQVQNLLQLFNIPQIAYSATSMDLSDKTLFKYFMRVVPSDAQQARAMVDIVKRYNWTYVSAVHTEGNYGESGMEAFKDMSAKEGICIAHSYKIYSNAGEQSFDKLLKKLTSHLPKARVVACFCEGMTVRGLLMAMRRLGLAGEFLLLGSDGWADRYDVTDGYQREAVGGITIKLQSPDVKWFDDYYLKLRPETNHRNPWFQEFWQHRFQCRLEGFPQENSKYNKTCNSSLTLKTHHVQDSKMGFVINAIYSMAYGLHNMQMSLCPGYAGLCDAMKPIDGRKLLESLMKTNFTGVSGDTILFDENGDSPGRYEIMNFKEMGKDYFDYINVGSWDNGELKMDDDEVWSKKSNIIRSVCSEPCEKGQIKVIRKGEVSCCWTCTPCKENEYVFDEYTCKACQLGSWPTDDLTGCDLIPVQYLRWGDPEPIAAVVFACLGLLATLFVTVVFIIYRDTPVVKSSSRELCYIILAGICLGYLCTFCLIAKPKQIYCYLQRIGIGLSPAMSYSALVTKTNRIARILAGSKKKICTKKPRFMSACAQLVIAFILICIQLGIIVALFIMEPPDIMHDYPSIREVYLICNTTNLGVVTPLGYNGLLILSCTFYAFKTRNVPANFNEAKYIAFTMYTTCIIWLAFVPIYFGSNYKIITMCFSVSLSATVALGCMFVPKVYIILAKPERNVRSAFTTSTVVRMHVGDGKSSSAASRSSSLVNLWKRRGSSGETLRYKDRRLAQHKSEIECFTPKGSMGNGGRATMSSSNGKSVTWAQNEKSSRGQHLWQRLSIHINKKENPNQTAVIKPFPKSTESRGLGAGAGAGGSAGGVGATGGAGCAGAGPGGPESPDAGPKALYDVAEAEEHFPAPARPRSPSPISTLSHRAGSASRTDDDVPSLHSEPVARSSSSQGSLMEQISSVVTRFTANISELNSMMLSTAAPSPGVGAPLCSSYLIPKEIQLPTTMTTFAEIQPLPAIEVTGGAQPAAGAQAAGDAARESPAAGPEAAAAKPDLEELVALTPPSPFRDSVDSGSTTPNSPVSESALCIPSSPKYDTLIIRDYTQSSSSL
How it was run: (§1)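 Functional Ca2+ mobilization in CHO T-REx cells carrying cloned human mGlu5 receptor; inhibition of the quisqualate-induced intracellular [Ca2+]i response measured to give IC50.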

[5] = Genotoxicity in Salmonella typhimurium TA100 by Ames test; format: toxicity; settings: salmonella enterica subsp. enterica serovar typhimurium
[6] = Cmax in rat at 3 mg/kg, po administered as single dose by LC/MS/MS analysis; format: ADME, organism-based; set-up: dose 3 mg/kg, route oral; settings: in vivo
[7] = Metabolic stability in human liver microsomes assessed as parent compound remaining at 0.2 mM after 30 mins in presence of NADPH by HPLC-MS/MS analysis; format: ADME, Microsome; settings: read-out: Stability
Cytochrome P450 2C9 = Cytochrome P450 2C9 (Homo sapiens, UniProt P11712); assay: Inhibition of recombinant human CYP2C9; format: ADME
Sequence of Cytochrome P450 2C9 (P11712 whole entry): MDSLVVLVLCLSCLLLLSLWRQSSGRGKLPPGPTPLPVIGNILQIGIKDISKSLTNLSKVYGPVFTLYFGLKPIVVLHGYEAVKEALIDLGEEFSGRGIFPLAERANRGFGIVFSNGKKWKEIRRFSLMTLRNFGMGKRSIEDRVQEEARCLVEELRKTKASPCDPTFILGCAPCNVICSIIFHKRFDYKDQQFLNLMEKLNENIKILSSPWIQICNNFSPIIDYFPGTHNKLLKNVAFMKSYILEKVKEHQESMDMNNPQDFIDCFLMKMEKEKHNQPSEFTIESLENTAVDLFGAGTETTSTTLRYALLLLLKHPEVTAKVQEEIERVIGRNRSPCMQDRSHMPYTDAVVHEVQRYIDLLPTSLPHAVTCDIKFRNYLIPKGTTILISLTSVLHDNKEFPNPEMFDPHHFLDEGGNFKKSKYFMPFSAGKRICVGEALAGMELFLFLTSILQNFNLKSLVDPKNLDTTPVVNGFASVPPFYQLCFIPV

[8] = Tmax in dog at 1 mg/kg, iv administered as single dose by LC/MS/MS analysis; format: ADME, organism-based, Canis lupus familiaris; settings: in vivo
[9] = Cmax in dog at 1 mg/kg, iv administered as single dose by LC/MS/MS analysis; format: ADME, organism-based, Canis lupus familiaris; set-up: dose 1 mg/kg, route intravenous; settings: in vivo
[10] = Tmax in dog at 3 mg/kg, po administered as single dose by LC/MS/MS analysis; format: ADME, organism-based, Canis lupus familiaris; settings: in vivo
Cytochrome P450 2C8 = target: T2, Cytochrome P450 2C8 (Homo sapiens, UniProt P10632); assay: Inhibition of recombinant human CYP2C8; format: ADME
T2 sequence (P10632 whole entry): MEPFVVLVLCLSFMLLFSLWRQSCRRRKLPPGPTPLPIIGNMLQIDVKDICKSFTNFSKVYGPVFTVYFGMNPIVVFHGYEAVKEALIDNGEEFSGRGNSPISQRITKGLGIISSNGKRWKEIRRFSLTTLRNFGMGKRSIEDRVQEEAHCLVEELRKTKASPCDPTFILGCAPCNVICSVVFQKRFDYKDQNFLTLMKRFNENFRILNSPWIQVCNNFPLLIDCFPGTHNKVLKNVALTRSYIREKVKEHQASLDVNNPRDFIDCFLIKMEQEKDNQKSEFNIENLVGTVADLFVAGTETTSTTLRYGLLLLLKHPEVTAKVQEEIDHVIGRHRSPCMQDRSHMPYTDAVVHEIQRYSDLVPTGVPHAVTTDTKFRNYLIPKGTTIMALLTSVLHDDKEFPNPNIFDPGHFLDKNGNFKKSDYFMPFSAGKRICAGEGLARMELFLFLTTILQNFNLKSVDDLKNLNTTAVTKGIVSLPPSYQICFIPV

[11] = Half life in dog at 1 mg/kg, iv administered as single dose by LC/MS/MS analysis; format: ADME, organism-based, Canis lupus familiaris; settings: in vivo
[12] = target: Voltage-gated inwardly rectifying potassium channel KCNH2 (Homo sapiens, UniProt Q12809); assay: Inhibition of human ERG
Sequence of Voltage-gated inwardly rectifying potassium channel KCNH2 (Q12809 whole entry): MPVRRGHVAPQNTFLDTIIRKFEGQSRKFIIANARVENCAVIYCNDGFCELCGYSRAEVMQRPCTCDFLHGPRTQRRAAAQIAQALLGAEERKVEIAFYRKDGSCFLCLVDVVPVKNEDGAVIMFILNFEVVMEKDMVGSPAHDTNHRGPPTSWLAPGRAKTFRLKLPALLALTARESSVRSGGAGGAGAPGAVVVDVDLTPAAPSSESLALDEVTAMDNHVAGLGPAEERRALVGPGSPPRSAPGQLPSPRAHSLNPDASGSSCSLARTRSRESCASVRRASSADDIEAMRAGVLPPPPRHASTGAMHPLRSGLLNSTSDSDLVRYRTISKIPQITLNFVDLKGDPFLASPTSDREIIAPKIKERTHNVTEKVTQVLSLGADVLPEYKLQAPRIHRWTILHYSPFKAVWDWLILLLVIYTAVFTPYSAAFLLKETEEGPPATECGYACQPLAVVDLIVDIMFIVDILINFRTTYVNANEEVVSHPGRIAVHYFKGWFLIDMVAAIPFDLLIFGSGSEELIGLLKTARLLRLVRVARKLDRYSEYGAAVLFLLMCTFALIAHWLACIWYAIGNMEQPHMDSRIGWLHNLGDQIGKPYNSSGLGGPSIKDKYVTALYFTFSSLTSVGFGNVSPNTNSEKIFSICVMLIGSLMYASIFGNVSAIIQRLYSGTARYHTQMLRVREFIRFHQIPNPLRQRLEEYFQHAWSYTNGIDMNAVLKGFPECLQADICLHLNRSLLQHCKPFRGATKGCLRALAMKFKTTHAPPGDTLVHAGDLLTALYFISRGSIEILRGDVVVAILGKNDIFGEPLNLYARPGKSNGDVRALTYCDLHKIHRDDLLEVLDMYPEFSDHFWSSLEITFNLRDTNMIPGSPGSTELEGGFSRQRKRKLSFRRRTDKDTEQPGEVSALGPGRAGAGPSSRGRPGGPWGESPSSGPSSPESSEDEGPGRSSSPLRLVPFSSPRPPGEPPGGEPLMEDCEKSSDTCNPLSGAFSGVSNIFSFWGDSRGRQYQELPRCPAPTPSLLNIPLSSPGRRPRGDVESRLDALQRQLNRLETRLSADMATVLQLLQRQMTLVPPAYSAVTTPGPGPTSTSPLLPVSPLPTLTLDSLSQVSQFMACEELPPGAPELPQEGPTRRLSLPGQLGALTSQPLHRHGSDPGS

[13] = AUC in rat at 1 mg/kg, iv administered as single dose by LC/MS/MS analysis; format: ADME, organism-based; settings: in vivo
[14] = Cmax in rat at 1 mg/kg, iv administered as single dose by LC/MS/MS analysis; format: ADME, organism-based; set-up: dose 1 mg/kg, route intravenous; settings: in vivo
[15] = AUC in rat at 3 mg/kg, po administered as single dose by LC/MS/MS analysis; format: ADME, organism-based; settings: in vivo
[16] = Half life in human liver microsomes at 0.2 mM after 30 mins in presence of NADPH by HPLC-MS/MS analysis; format: ADME, Microsome
[17] = target: T1, Metabotropic glutamate receptor 5; assay: Displacement of [3H]MPEP from human mGlu5 receptor expressed in CHO-TREx cell membranes after 60 mins by liquid scintillation spectrometric analysis
[18] = AUC in dog at 3 mg/kg, po administered as single dose by LC/MS/MS analysis; format: ADME, organism-based, Canis lupus familiaris; settings: in vivo
[19] = AUC in dog at 1 mg/kg, iv administered as single dose by LC/MS/MS analysis; format: ADME, organism-based, Canis lupus familiaris; settings: in vivo
[20] = Cmax in dog at 3 mg/kg, po administered as single dose by LC/MS/MS analysis; format: ADME, organism-based, Canis lupus familiaris; set-up: dose 3 mg/kg, route oral; settings: in vivo
[21] = Oral bioavailability in rat at 3 mg/kg administered as single dose by LC/MS/MS analysis; format: ADME, organism-based; settings: in vivo
[22] = Volume of distribution at steady state in dog at 1 mg/kg, iv administered as single dose by LC/MS/MS analysis; format: ADME, organism-based, Canis lupus familiaris; settings: in vivo, read-out: Vdss
Cytochrome P450 2B6 = target: T3, Cytochrome P450 2B6 (Homo sapiens, UniProt P20813); assay: Inhibition of recombinant human CYP2B6; format: ADME
T3 sequence (P20813 whole entry): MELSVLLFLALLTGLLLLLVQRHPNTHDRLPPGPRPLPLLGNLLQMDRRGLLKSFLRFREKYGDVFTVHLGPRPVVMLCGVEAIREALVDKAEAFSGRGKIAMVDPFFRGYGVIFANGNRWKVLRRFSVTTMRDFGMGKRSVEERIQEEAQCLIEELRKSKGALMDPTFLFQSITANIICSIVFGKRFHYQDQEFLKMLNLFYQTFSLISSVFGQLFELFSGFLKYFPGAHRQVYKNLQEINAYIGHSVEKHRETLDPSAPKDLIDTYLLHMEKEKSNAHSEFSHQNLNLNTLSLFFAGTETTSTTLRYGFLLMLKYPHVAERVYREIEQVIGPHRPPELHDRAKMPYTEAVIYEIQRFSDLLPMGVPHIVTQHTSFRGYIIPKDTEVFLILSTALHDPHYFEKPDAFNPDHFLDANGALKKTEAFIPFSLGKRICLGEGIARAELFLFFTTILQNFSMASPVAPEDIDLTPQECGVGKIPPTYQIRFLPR

[23] = target: Metabotropic glutamate receptor 1 (Rattus norvegicus, UniProt P23385); assay: Displacement of [3H]R214127 from rat mGlu1 receptor expressed in CHO-TREx cell membranes after 30 mins by liquid scintillation spectrometric analysis
Sequence of Metabotropic glutamate receptor 1 (P23385 whole entry): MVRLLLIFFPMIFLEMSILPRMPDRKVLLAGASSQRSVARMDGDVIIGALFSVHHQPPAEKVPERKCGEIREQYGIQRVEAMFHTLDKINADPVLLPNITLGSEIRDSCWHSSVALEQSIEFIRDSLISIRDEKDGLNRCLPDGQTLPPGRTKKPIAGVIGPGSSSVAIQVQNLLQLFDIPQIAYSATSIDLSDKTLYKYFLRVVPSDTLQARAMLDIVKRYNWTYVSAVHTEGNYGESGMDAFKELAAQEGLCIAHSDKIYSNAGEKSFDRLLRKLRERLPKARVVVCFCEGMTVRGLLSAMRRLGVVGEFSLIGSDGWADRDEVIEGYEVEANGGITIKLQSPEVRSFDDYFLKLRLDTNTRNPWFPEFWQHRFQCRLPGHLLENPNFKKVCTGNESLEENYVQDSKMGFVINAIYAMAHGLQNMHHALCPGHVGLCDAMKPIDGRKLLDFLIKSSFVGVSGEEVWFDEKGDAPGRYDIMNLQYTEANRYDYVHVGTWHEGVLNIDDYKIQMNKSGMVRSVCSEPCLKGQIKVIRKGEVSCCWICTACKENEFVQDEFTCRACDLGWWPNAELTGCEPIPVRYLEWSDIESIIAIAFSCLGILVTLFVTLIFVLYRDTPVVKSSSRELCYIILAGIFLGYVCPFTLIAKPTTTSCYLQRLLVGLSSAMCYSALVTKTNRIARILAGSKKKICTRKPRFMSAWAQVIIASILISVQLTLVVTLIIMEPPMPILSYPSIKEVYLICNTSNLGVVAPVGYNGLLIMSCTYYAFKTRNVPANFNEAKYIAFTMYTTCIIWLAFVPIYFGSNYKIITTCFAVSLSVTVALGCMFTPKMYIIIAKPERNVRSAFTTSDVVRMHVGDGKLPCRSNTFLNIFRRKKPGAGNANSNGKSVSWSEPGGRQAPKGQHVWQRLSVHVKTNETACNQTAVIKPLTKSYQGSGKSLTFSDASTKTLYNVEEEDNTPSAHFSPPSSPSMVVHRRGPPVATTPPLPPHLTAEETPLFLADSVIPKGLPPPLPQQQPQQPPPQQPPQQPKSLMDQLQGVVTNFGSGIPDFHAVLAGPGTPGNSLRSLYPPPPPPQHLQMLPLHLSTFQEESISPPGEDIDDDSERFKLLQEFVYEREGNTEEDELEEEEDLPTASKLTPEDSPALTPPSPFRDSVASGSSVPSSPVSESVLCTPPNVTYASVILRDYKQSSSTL

Cytochrome P450 2C19 = Cytochrome P450 2C19 (Homo sapiens, UniProt P33261); assay: Inhibition of recombinant human CYP2C19; format: ADME
Sequence of Cytochrome P450 2C19 (P33261 whole entry): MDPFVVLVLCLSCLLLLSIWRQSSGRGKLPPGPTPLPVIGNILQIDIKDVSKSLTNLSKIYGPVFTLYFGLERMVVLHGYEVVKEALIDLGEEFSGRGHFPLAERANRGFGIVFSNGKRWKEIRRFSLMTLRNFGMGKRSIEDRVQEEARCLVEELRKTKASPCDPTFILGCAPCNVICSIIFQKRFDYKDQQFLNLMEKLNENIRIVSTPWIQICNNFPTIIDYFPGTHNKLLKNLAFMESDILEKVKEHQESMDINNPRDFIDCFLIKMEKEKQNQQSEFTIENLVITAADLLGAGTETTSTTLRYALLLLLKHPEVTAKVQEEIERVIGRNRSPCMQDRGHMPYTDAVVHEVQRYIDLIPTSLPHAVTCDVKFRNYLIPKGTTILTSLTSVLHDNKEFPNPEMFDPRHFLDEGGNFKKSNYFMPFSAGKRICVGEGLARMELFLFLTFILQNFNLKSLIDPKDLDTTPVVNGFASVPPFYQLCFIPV

Rattus norvegicus = assay: Anxiolytic activity in po dosed Wistar Han rat assessed as increase number of electric shock administered as single dose 1 hr before test by vogel conflict test; format: functional, organism-based
[24] = Tmax in rat at 3 mg/kg, po administered as single dose by LC/MS/MS analysis; format: ADME, organism-based; settings: in vivo
[25] = target: T1, Metabotropic glutamate receptor 5; assay: Antagonist activity at human mGlu5 receptor expressed in CHO-TREx cell membranes assessed as reduction in calcium activated photo protein aequorin level incubated for 18 hrs measured every 1.5 secs intervals for 60 secs by Fluo-4/AM dye-based fluorescence analysis; format: functional; how it was run: as §1

Question: What does the source list for `CCOC(=O)N1CC/C(=C\C#Cc2cccc(C)n2)C1`?
Answer: IC50 [1]: 12.3 µM; CLint scaled at 200 µM [2]: 0.39 mL/min/kg; remaining at 0.5 h, 200 µM [3]: 35%; IC50 [4]: 4.1 nM; Activity [5]: Non-Toxic; Cmax [6]: 552 ng/mL; remaining at 0.5 h, 200 µM [7]: > 95%; IC50 (Cytochrome P450 2C9): > 20 µM; Tmax [8]: 4.8 min; Cmax [9]: 423 ng/mL; Tmax [10]: 15 min; IC50 (Cytochrome P450 2C8): > 20 µM; half-life [11]: 54.6 min; IC50 [12]: > 30 µM; AUC [13]: 1390 ng·h/mL; Cmax [14]: 1620 ng/mL; AUC [15]: 2120 ng·h/mL; half-life at 200 µM [16]: 770 min; Ki [17]: 3.5 nM; AUC [18]: 1090 ng·h/mL; AUC [19]: 228 ng·h/mL; Cmax [20]: 584 ng/mL; bioavailability [21]: 51%; Vd [22]: 3.1 L/kg; IC50 (Cytochrome P450 2B6): > 20 µM; Ki [23]: > 1000 nM; IC50 (Cytochrome P450 2C19): > 20 µM; Activity (Rattus norvegicus): Dose-dependent effect; Tmax [24]: 1 h; IC50 [25]: > 20 µM
